{"source": "paper PMC3394096", "about": "(Investigational New Drugs, 2011)", "key": {"[1]": {"test": "Phase I safety, dose-limiting toxicity and maximum tolerated dose", "type": "in vivo, human"}, "[2]": {"test_system": "Ca125 antigen", "test": "Phase I serum Ca125 antigen", "type": "in vivo, human", "conditions": "ovarian cancer patient with prolonged stable disease"}, "[3]": {"test_system": "HCT116 (colon cancer)", "conditions": "cited from earlier work"}, "[4]": {"test_system": "KSP", "conditions": "read-out: IC50 (KSP); background statement, ref not given; cited from earlier work"}, "[5]": {"test_system": "other kinesins", "conditions": "background statement, ref not given; cited from earlier work"}, "[6]": {"test_system": "xenograft tumors", "conditions": "mice, multi-dose regimen; background statement, ref not given; cited from earlier work"}, "[7]": {"test_system": "human ovarian carcinoma cells", "conditions": "treated human ovarian carcinoma cells; cited from earlier work"}, "[8]": {"test": "Phase I plasma pharmacokinetics, 24-hour continuous IV infusion", "type": "in vivo, human", "how_it_was_run": "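Test compound given to patients as a 24 h continuous IV infusion in 21-day cycles. Plasma sampled predose, at 1, 3, 6, 12, 16 and 24 h, then at 24.5–96 h from infusion start. Extraction used pH 10.7 carbonate buffer with MTBE:hexane, then HPLC-MS/MS in positive ion mode; standard curve 1–200 ng/mL. t1/2 from an unweighted single-exponential fit to the log-linear terminal phase. AUC(0-∞) by linear up/log down with extrapolation. Clearance calculated as dose/AUC.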"}, "[9]": {"test": "Phase I urinary recovery of unchanged drug", "type": "in vivo, human", "conditions": "on average, at the highest dose levels", "how_it_was_run": "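Urine collected during the 24 h infusion at 0–4, 4–8, 8–12 and 12–24 h, then at 24–28, 28–32, 32–36 and 36–48 h from infusion start. Unchanged test compound concentration and urine volume per interval gave total urinary recovery as percentage of dose. Calculated for subjects at the highest dose levels.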"}, "[10]": {"test_system": "KB-3-1 (cervical cancer)", "conditions": "cited from earlier work"}, "[11]": {"test_system": "solid tumors", "test": "Phase I tumor response", "type": "in vivo, human", "how_it_was_run": "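Patients with measurable taxane-resistant solid tumors received a 24 h continuous IV infusion every 21 days, with serial radiologic assessments. At baseline, longest diameters were summed for up to five lesions per organ and ten in total. Lesions had to measure ≥20 mm by conventional techniques or ≥10 mm by spiral CT. Response and progression were graded by RECIST v1.0.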"}, "[12]": {"test_system": "A2780 (ovarian cancer)", "conditions": "cited from earlier work"}, "[13]": {"conditions": "12 mg/m^2/24 h, treatment-related, all cycles (n=47)"}, "[14]": {"conditions": "17 mg/m^2/24 h, treatment-related, all cycles (n=47)"}, "[15]": {"conditions": "24 mg/m^2/24 h, treatment-related, all cycles (n=47)"}, "[16]": {"conditions": "48 mg/m^2/24 h, treatment-related, all cycles (n=47)"}}, "note": "Entries after “also recorded” stand apart in the source; their conditions may differ. Marks after values point to notes of the source that are not given here."}
{"smiles": "CN1CC[C@H](N(C)C(=O)N2CC(c3cc(F)ccc3F)=C[C@@]2(CO)c2ccccc2)[C@H](F)C1", "note": "[MK-0731, (2S)-4-(2,5-difluorophenyl)-n-[(3R,4S)-3-fluoro-1-methylpiperidin-4-yl]-2-(hydroxymethyl)-N-methyl-2-phenyl-2,5-dihydro-1H-pyrrole-1-carboxamide]", "values": [{"measurement": "toxicities, part 1", "setting": "[1]; 12 mg/m^2", "result": "no further toxicities were observed"}, {"measurement": "Leukopenia, Grade 2, %", "setting": "[1]; [13]", "result": 2.1, "unit": "%"}, {"measurement": "Neutropenia, Grade 2, %", "setting": "[1]; [13]", "result": 2.1, "unit": "%"}, {"measurement": "Vomiting, Grade 2, %", "setting": "[1]; [13]", "result": 2.1, "unit": "%"}, {"measurement": "DLT, part 1", "setting": "[1]; 17 mg/m^2, six patients", "result": "none experienced DLT"}, {"measurement": "DLTs, part 2", "setting": "[1]; 17 mg/m^2/24 h, 22 patients", "result": "no DLTs"}, {"measurement": "Hypophosphatemia, Grade 2, %", "setting": "[1]; [14]", "result": 2.1, "unit": "%"}, {"measurement": "Leukopenia, Grade 3, %", "setting": "[1]; [14]", "result": 2.1, "unit": "%"}, {"measurement": "Thrombocytopenia, Grade 2, %", "setting": "[1]; [14]", "result": 2.1, "unit": "%"}, {"measurement": "Leukopenia, Grade 2, %", "setting": "[1]; [15]", "result": 2.1, "unit": "%"}, {"measurement": "Neutropenia, Grade 2, %", "setting": "[1]; [15]", "result": 2.1, "unit": "%"}, {"measurement": "Neutropenia, Grade 3, %", "setting": "[1]; [15]", "result": 2.1, "unit": "%"}, {"measurement": "Hyperglycemia, Grade 3, %", "setting": "[1]; [16]", "result": 2.1, "unit": "%"}, {"measurement": "Hypocalcemia, Grade 2, %", "setting": "[1]; [16]", "result": 2.1, "unit": "%"}, {"measurement": "Hypophosphatemia, Grade 2, %", "setting": "[1]; [16]", "result": 2.1, "unit": "%"}, {"measurement": "Leukopenia, Grade 2, %", "setting": "[1]; [16]", "result": 2.1, "unit": "%"}, {"measurement": "Leukopenia, Grade 3, %", "setting": "[1]; [16]", "result": 2.1, "unit": "%"}, {"measurement": "Mucosal Inflammation, Grade 2, %", "setting": "[1]; [16]", "result": 2.1, "unit": "%"}, {"measurement": "Nausea, Grade 3, %", "setting": "[1]; [16]", "result": 2.1, "unit": "%"}, {"measurement": "Thrombocytopenia, Grade 2, %", "setting": "[1]; [16]", "result": 2.1, "unit": "%"}, {"measurement": "Vomiting, Grade 3, %", "setting": "[1]; [16]", "result": 2.1, "unit": "%"}, {"measurement": "maximum tolerated dose", "setting": "[1]; 24-hour IV infusion, 21-day cycles", "result": 17, "unit": "mg/m^2"}, {"measurement": "neuropathy", "setting": "[1]; all doses", "result": "without the development of neuropathy"}, {"measurement": "levels of the Ca125 antigen", "setting": "[2]", "result": "No decreases"}, {"measurement": "proliferation", "setting": "[3]", "result": "inhibits proliferation"}, {"measurement": "IC50", "setting": "[4]", "result": 2.2, "unit": "nM"}, {"measurement": "selectivity for KSP compared with other kinesins", "setting": "[5]", "result": "> 20,000 fold"}, {"measurement": "growth of xenograft tumors", "setting": "[6]", "result": "inhibited to a similar degree"}, {"measurement": "spindle pole separation", "setting": "[7]", "result": "inhibits spindle pole separation"}, {"measurement": "dose dependence of end of infusion concentrations and AUC", "setting": "[8]; 6 to 48 mg/m^2/24 h", "result": "increase approximately dose proportionally; also recorded: increased approximately proportionately to the dose administered"}, {"measurement": "AUC (±SD)", "setting": "[8]; at the MTD (17 mg/m^2/24 h)", "result": "10.5 (±7.3) μM × hour"}, {"measurement": "clearance (±SD)", "setting": "[8]; at the MTD (17 mg/m^2/24 h)", "result": 153, "unit": "mL/min"}, {"measurement": "dose recovered in urine as unchanged drug", "setting": "[9]", "result": "less than 4%"}, {"measurement": "proliferation", "setting": "[10]", "result": "inhibits proliferation"}, {"measurement": "Number of cycles, patient with stable disease", "setting": "[11]; 17 mg/m^2/24 h, non-small cell lung cancer", "result": "12 ^a cycles"}, {"measurement": "Number of cycles, patient with stable disease", "setting": "[11]; 17 mg/m^2/24 h, ovarian cancer", "result": "11 ^a cycles"}, {"measurement": "patients with prolonged stable disease", "setting": "[11]; 17 mg/m^2/24 h, part 2", "result": "four"}, {"measurement": "objective tumor response (RECIST)", "setting": "[11]; all patients", "result": "no objective tumor responses; also recorded: no partial or complete responses"}, {"measurement": "proliferation", "setting": "[12]", "result": "inhibits proliferation"}]}
{"smiles": "CC(=O)O[C@H]1C(=O)[C@@]2(C)[C@H]([C@H](OC(=O)c3ccccc3)[C@]3(O)C[C@H](OC(=O)[C@H](O)[C@@H](NC(=O)c4ccccc4)c4ccccc4)C(C)=C1C3(C)C)[C@]1(OC(C)=O)CO[C@@H]1C[C@@H]2O", "note": "[paclitaxel, reference compound]", "values": [{"measurement": "growth of xenograft tumors", "setting": "[6]", "result": "inhibited to a similar degree"}]}
